Reference: article PMC10337234 (Nature chemical biology, 2023)

Assays:
NONO C145 [1] = molecular target: T1, NONO C145 (Homo sapiens, UniProt Q15233); test: Cysteine-directed MS-ABPP, engagement of NONO C145 in 22Rv1 cells; assay type: binding; conditions: 1 h
T1 sequence (Q15233 1-471): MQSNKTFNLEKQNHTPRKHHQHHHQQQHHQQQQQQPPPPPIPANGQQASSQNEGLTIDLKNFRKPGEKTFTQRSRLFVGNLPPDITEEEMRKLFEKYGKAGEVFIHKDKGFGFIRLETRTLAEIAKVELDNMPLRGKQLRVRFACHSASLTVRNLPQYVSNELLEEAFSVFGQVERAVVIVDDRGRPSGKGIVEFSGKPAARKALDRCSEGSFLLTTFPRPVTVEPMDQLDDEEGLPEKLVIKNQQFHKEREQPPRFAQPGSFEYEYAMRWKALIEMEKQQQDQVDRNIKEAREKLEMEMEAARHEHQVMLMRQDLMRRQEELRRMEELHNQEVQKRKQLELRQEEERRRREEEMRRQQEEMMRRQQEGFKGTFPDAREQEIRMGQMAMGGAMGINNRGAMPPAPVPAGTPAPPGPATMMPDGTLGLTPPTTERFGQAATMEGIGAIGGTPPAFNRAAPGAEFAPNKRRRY
In short: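 22Rv1 cells were seeded at 2 × 10^6 per 10-cm plate and grown for 48 h. They were treated in situ with 20 μM test compound or DMSO for 1 h, then analysed by cysteine-directed MS-ABPP. Engagement was taken from the DMSO versus compound reactivity ratio, capped at 10 and 0.1. Values are means of three independent experiments, counting cysteines quantified in at least two.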

AR-FL mRNA = test: QuantiGene assay for AR-FL mRNA expression in 22Rv1 cells; assay type: cell-based; conditions: Homo sapiens, 22Rv1, 6 h, read-out: IC50 for AR-FL transcript suppression
AR-V7 mRNA = test: QuantiGene assay for AR-V7 mRNA expression in 22Rv1 cells; assay type: cell-based; conditions: Homo sapiens, 22Rv1, 6 h, read-out: IC50 for AR-V7 transcript suppression
NONO C145 [2] = molecular target: T1, NONO C145; assay type: binding
In short: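 HEK293T cells were seeded at 5 × 10^5 overnight and PEI-transfected with FLAG-tagged WT or C145S NONO, or empty vector, for 48 h. Cells were then given test compound or 0.1% DMSO in situ for 2 h, followed by a cysteine-reactive alkyne probe (20 μM, 1 h, 37 °C). Lysates (2 mg ml–1) were click-conjugated to rhodamine/TAMRA-azide and run on SDS-PAGE. The FLAG-NONO band was quantified by in-gel fluorescence. Four independent experiments gave the IC50.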

NONO = molecular target: T2, NONO (Homo sapiens, UniProt Q15233); test: Immunofluorescence of NONO nuclear foci in 22Rv1 cells; assay type: cell-based; conditions: 20 μM, 1 h to 24 h
T2 sequence (Q15233 1-471): T1 sequence (Q15233 1-471)

22Rv1 cells [3] = test: RNA-seq of sgControl 22Rv1 cells; assay type: cell-based, human; conditions: 20 μM, 4 h, log2 (fold change) < −0.5, Padj < 0.01, versus (S)-SKBG-1 or DMSO
22Rv1 cells [4] = test: Cell growth inhibition assay; assay type: cell-based, human; conditions: 22Rv1, 6 d, versus (S)-SKBG-1
In short: (§1)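 Cells were seeded at 5,000 per well for 16 h. They were then given 0.1% DMSO or test compound in 0.1% DMSO (threefold dilutions from 50 μM, eight concentrations) until DMSO controls were confluent: 6 d for 22Rv1, 5 d for MCF7, 4 d for HeLa and HT1080. CellTiterGlo was added for 30 min at room temperature and luminescence read. Signals were normalized to DMSO, with four replicate wells per concentration. EC50 came from a four-parameter variable-slope fit.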

MCF7 cells = test: Cell growth inhibition assay; assay type: cell-based, human; conditions: MCF7, 5 days, versus (S)-SKBG-1
In short: as §1

HeLa cells = test: Cell growth inhibition assay; assay type: cell-based, human; conditions: 4 days, versus (S)-SKBG-1
In short: as §1

HT1080 cells = test: Cell growth inhibition assay; assay type: cell-based, human; conditions: HT1080, 4 days, versus (S)-SKBG-1
In short: as §1

With `COc1ccc(CNC(=O)[C@@H]2CN(C(=O)CCl)CCN2S(=O)(=O)c2ccc(OC)cc2)cc1` [(S)-SKBG-1] the “engagement of NONO C145” value (NONO C145 [1]; 22Rv1 cells, 20 μM) was “not by the inactive controls”.

Molecule `COc1ccc(CNC(=O)[C@H]2CN(C(=O)CCl)CCN2S(=O)(=O)c2ccc(OC)cc2)cc1` [(R)-SKBG-1] has an IC50 (AR-FL mRNA) of 2.7 to 5.5 µM, an IC50 (AR-V7 mRNA) of 2.7 to 5.5 µM and an IC50 (NONO C145 [2]) of 5.7 µM. The inhibition at 20 µM (NONO C145 [1]; read-out: engagement of NONO C145) was greater than 50%, the “formation of subnuclear foci of NONO” value (NONO) was “induced the formation of large subnuclear foci of NONO” and the “number of transcripts substantially and significantly decreased” value (22Rv1 cells [3]) was ~ 1,000 transcripts. For the same molecule, the cell growth effect (22Rv1 cells [4]) was “stereoselective cell growth impairment”, the cell growth effect (MCF7 cells) was “stereoselective cell growth impairment” and the cell growth effect (HeLa cells) was “stereoselective cell growth impairment”. The cell growth effect (HT1080 cells) was “stereoselective cell growth impairment”.
